# According to publication PMC11017284 (Asian Journal of Pharmaceutical Sciences, 2024):
# Test system: Caco-2 cells
# Test: Caco-2 cellular uptake study
# Assay type: in vitro ADME, human
# Conditions: verapamil 50 µg/ml, 1 or 3 h
# Procedure, shortened: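 Caco-2 cells (DMEM, 20% FBS, 37 °C, 5% CO2) seeded at 5 × 10⁴/well and grown 24 h. Test compound as SNEDDS or solution (equivalent CTX 5 µg/ml) given with verapamil 50 µg/ml, 1 or 3 h at 37 °C. Washed three times with ice-cold PBS, sonicated in water (100 W), lysed, spun 13,000 rpm 10 min. CTX by HPLC; handling matched the no-inhibitor uptake arm.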
smiles,measurement,value
"CO[C@H]1C(=O)[C@]2(C)[C@@H](OC)C[C@H]3OC[C@@]3(OC(C)=O)[C@H]2[C@H](OC(=O)c2ccccc2)[C@]2(O)C[C@H](OC(=O)[C@H](O)[C@@H](NC(=O)OC(C)(C)C)c3ccccc3)C(C)=C1C2(C)C [CTX, cabazitaxel]",Change of Caco-2 uptake after adding P-gp inhibitor,no significant difference
